TROY NFkB inh – inhibitors of TROY-driven NF-kB signaling, primary screen, Q293 LMP1-TROYcd cells, NF-kB luciferase, uHTS; 360,000 tested, 0.98% active; inhibition, % at 10 µM; Q293 LMP1-TROYcd NF-kB luciferase reporter, 4 h;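 active = compounds whose plate-normalised and pattern-corrected inhibition of the luciferase reporter signal at the single screening dose is 50% or more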
NR2E3 ag-1 – NR2E3 agonists in two-hybrid cells, primary screen, cell-based, luminescence, CHO-S, Gal4-NCOR/VP16-NR2E3; luciferase; inhibition of corepressor binding, % at 3.98 µM; 360,000 tested, 0.35% active;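 active = inhibition above the mean of all tested compounds plus 3 SD, cut at about 70% in these data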;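 note: 0% = DMSO with NR2E3 transfected cells and 100% = cells lacking NR2E3 construct; higher means lower luciferase signal from less NR2E3 corepressor binding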
Target sequence (Q9Y5X4 whole entry, looked up, the tested form may be a part): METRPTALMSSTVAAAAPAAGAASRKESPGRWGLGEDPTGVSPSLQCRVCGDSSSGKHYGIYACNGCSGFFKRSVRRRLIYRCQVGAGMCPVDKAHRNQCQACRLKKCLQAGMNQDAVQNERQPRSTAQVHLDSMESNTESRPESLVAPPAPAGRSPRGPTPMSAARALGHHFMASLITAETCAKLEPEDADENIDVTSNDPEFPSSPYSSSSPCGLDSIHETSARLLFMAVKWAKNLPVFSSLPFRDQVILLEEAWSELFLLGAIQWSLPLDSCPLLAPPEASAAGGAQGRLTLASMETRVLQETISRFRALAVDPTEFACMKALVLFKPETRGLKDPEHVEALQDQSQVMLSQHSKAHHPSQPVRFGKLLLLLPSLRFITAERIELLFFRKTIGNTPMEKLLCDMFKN
LMP1 NFkB inh – EBV LMP1-driven NF-kappaB luciferase reporter inhibitors, primary screen, cell-based, luminescence, single point | LMP1-induced NF-kappaB luciferase reporter cells | inhibition, % at 12.5 µM | 350,000 tested, 0.69% active | AID 504558, 2011; in the data active = inhibition above about 41%;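 note: 0% = neutral control wells and 100% = reference inhibitor control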
HIF act – HIF pathway transcriptional activators, primary screen, cell-based, U2OS HRE-luciferase, luminescence; U2OS HRE-luciferase reporter; normalized: DMSO 0%, desferrioxamine 100%; activation, % at 7.5 µM (by protocol); 300,000 tested, 0.32% active;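 active = mean activation of at least 10% of the iron chelator positive control signal, with at least half of replicates also reaching 10%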
NR2E3 ag-2 – inhibitors of NR2E3-RetCOR corepressor binding, primary screen, NR2E3 agonist project, biochemical, TR-FRET, GST-NR2E3, biotin-RetCOR | Photoreceptor-specific nuclear receptor (Homo sapiens), Q9Y5X4 | 1536-well | inhibition of corepressor binding, % at 4.78 µM | 320,000 tested, 0.12% active | AID 2300, 2010;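 active = percent inhibition above the cutoff of mean plus 3 SD of all tested compounds, set per screening campaign, cut at about 20% in these data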;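 note: 0% = DMSO wells and 100% = biotin wells as full block of FRET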
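System: GST-tagged NR2E3 plus biotinylated RetCOR corepressor; Amount: 1.35 nM GST-tagged NR2E3 final; Dosing: single nominal compound dose of 4.8 µM; Schedule: 5 h incubation at 4 °C; Technique: TR-FRET with europium anti-GST and streptavidin-D2, 340 nm excitation; Controls: biotin wells as high control, 0.6% DMSO wells as low control.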
* = called active by the depositor; / = not tested or not shown. A selection: hits, their analogues and other compounds. The true share with any hit is near 2%.

SMILES | TROY NFkB inh | NR2E3 ag-1 | LMP1 NFkB inh | HIF act | NR2E3 ag-2
Cc1sc2nc(SCC(=O)OC(C)C)n(C)c(=O)c2c1C | 32 | -13 | 47* | 0 | /
Cc1sc2ncnc(Nc3ccccc3)c2c1C | -9 | 8 | 4 | 2 | 2
CN1/C(=C\C=Nc2ccc3ccccc3c2)C(C)(C)c2ccccc21 | 66* | -78 | -6 | / | 3
CC(=O)N1CCc2cc(NC(=O)C3(C)CCN3Cc3ccccc3Cl)ccc21 (stereo not drawn) | 18 | -33 | / | / | /
Cc1ccc(NCc2nc3ccccc3n2C)cc1C | -25 | -99 | -31 | -3 | 4
Cc1ccc(C(=O)O/N=C(\N)c2nonc2N)cc1 | 66* | -30 | -25 | 1 | -2
COc1ccc(NC(=S)NCCc2c(C)[nH]c3ccc(OC)cc23)cc1 | -8 | -18 | 0 | 0 | 0
Cc1ccc(Cl)cc1NC(=O)c1cc2ccccc2cc1O | 52* | -52 | 37 | 2 | -2
COc1ccc(S(=O)(=O)Nc2cccc(S(=O)(=O)N3CCCCCC3)c2)cc1 | 20 | 2 | -3 | 0 | -4
Cc1cc(C(=O)N/N=C/c2ccc(N(C)C)cc2)c2ccccc2n1 | 54* | -47 | 0 | 4 | 1
Cc1cc(/C=C2\SC(=S)N(C)C2=O)c(C)n1-c1ccccc1O | 61* | -6 | 0 | 2 | 2
COc1ccc(N2CCN(C(=O)/C=C/[C@H]3O[C@@H](n4ccc(=O)[nH]c4=O)[C@H](O)[C@@H]3O)CC2)cc1 | -24 | -29 | / | / | /
O=C(O)c1cc(NC(=O)C2CCCO2)cc(C(=O)O)c1 (stereo not drawn) | 16 | 6 | 1 | -12 | 4
CCN(CC)C(=O)C1CCCN(c2ccccc2[N+](=O)[O-])C1 (stereo not drawn) | -12 | -23 | -2 | 0 | -4
O=C1C(=C(I)I)c2ccccc2-c2ccccc21 | 64* | -5 | 12 | / | /
Nn1c(-c2cccs2)nc2sc3c(c2c1=O)CCCC3 | -19 | -138 | -36 | 2 | -3
Cc1ccc(C(O)c2ncc(-c3ccccc3C(F)(F)F)[nH]2)cc1F (stereo not drawn) | 18 | -9 | / | / | /
Oc1ccc(O)c(Cc2nc3ccccc3s2)c1 | 63* | -1 | -18 | 1 | 4
N/C(=N\OC(=O)c1ccc(Cl)cc1Cl)c1ccccc1 | 63* | -65 | -30 | -1 | 1
Cc1cc(N2CCOCC2)nc2ccc(NC(=S)NCCC(C)C)cc12 | -30 | -43 | -6 | -1 | -1
O=C(NCCCn1ccnc1)c1cc(-c2cccs2)on1 | -110 | -39 | -31 | 38* | 3
CCOC(=O)c1ccc(N2CCOCC2)c(NS(=O)(=O)c2ccc(F)cc2)c1 | 1 | -25 | -2 | 4 | 0
COc1cc2sc3ccc(C#CC4(O)CCCCC4)cc3c(=O)c2cc1OC | 84* | -50 | -59 | 3 | 2
CN(C)CCN(C(=O)c1cc(Cl)sc1Cl)c1nc2ccc(F)cc2s1 | -28 | -24 | -13 | 2 | 2
Oc1[nH]c2ccccc2c1C=Nc1ccc2c(c1)OCCO2 | 81* | -187 | -35 | 0 | /
O=C(c1nnsc1S(=O)(=O)c1ccc(Cl)cc1)N1CCOCC1 | 68* | -10 | 39 | -2 | /
COc1ccc(S(=O)(=O)N2CCC(NC(=O)C3CCCCC3)CC2)cc1 | -14 | 1 | 46* | 0 | 3
COc1ccc(NS(=O)(=O)c2ccc(O)c(NC(=O)c3ccc(S(=O)(=O)N4CCCCCC4)cc3)c2)cc1 | 38 | -14 | -5 | 0 | -2
CCN(CC)CCOC(=O)c1ccc(NC(=O)/C=C/c2cccs2)cc1 | 74* | 15 | 9 | 0 | -1
CCOC(=O)N1CCN(C(=O)C[C@@H]2C[C@@]3(C(=O)OC)CCCCC=C3N(Cc3cccc4ccccc34)C2=O)CC1 | 1 | -5 | / | / | /

Screens as filed in PubChem.
